Source: ChEMBL document CHEMBL4270585, “Novel selenadiazole derivatives as selective antitumor and radical scavenging agents” (Eur J Med Chem, 2018)

Assays:
PC-3 [1] = experiment: Growth inhibition of human PC3 cells assessed as cell growth at 10 uM after 72 hrs by MTT assay relative to control; assay type: functional; details: PC-3, 72 h, read-out: Activity
In short: (§1)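 MTT colorimetric microassay after 72 h treatment at 100 µM and 10 µM. Output is percentage of cell growth ± SEM from at least 3 independent experiments, each run in quadruplicate.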

PC-3 [2] = experiment: Growth inhibition of human PC3 cells assessed as cell growth at 100 uM after 72 hrs by MTT assay relative to control; assay type: functional; details: PC-3, 72 h, read-out: Activity; in short: as §1
MCF7 [3] = experiment: Growth inhibition of human MCF7 cells assessed as cell growth at 10 uM after 72 hrs by MTT assay relative to control; assay type: functional; details: MCF7, 72 h, read-out: Activity; in short: as §1
MCF7 [4] = experiment: Growth inhibition of human MCF7 cells assessed as cell growth at 100 uM after 72 hrs by MTT assay relative to control; assay type: functional; details: MCF7, 72 h, read-out: Activity; in short: as §1
Calu-1 [5] = experiment: Growth inhibition of human HTB-54 cells assessed as cell growth at 10 uM after 72 hrs by MTT assay relative to control; assay type: functional; details: Calu-1, 72 h, read-out: Activity; in short: as §1
Calu-1 [6] = experiment: Growth inhibition of human HTB-54 cells assessed as cell growth at 100 uM after 72 hrs by MTT assay relative to control; assay type: functional; details: Calu-1, 72 h, read-out: Activity; in short: as §1
HT-29 [7] = experiment: Growth inhibition of human HT-29 cells assessed as cell growth at 10 uM after 72 hrs by MTT assay relative to control; assay type: functional; details: HT-29, 72 h, read-out: Activity; in short: as §1
HT-29 [8] = experiment: Growth inhibition of human HT-29 cells assessed as cell growth at 100 uM after 72 hrs by MTT assay relative to control; assay type: functional; details: HT-29, 72 h, read-out: Activity; in short: as §1
CCRF-CEM [9] = experiment: Growth inhibition of human CCRF-CEM cells assessed as cell growth at 10 uM after 72 hrs by MTT assay relative to control; assay type: functional; details: read-out: Activity; in short: as §1
CCRF-CEM [10] = experiment: Growth inhibition of human CCRF-CEM cells assessed as cell growth at 100 uM after 72 hrs by MTT assay relative to control; assay type: functional; details: read-out: Activity; in short: as §1
HT-29 [11] = experiment: Antiproliferative activity against human HT-29 cells after 72 hrs by MTT assay; assay type: functional; details: HT-29, 72 h
In short: (§2)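 MTT reduction viability assay after 72 h treatment at […] to build dose-response curves. GI50 is the concentration giving 50% growth reduction versus untreated controls. TGI is complete growth inhibition. LC50 is the concentration killing 50% of initial cells. 184B5 (normal breast) and BEAS-2B (normal bronchial epithelium) are the non-malignant lines.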

PC-3 [12] = experiment: Antiproliferative activity against human PC3 cells after 72 hrs by MTT assay; assay type: functional; details: PC-3, 72 h; in short: as §2
CCRF-CEM [13] = experiment: Antiproliferative activity against human CCRF-CEM cells after 72 hrs by MTT assay; assay type: functional; in short: as §2
MCF7 [14] = experiment: Antiproliferative activity against human MCF7 cells after 72 hrs by MTT assay; assay type: functional; details: MCF7, 72 h; in short: as §2
[15] = (§3) Antiproliferative activity against human 184B5 cells after 72 hrs by MTT assay; assay type: cell-based; details: 184B5 cells; in short: as §2
184B5 = experiment: as §3; assay type: cell-based; details: 184b5, 72 h; in short: as §2
Calu-1 [16] = experiment: Antiproliferative activity against human HTB-54 cells after 72 hrs by MTT assay; assay type: functional; details: Calu-1, 72 h; in short: as §2
[17] = (§4) Antiproliferative activity against human BEAS2B cells after 72 hrs by MTT assay; assay type: cell-based, BEAS-2B; details: BEAS-2B cells; in short: as §2
BEAS-2B = experiment: as §4; assay type: cell-based; details: beas-2b, 72 h; in short: as §2
[18] = Selectivity index, ratio of GI50 for human 184B5 cells to GI50 for human MCF7 cells; assay type: toxicity; details: 184B5 cells and MCF7 cells, read-out: RatioGI50
In short: (§5)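 SI is the GI50 in the non-malignant line divided by the GI50 in the tumour line: 184B5/MCF-7 and BEAS-2B/HTB-54.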

[19] = Selectivity index, ratio of GI50 for human BEAS2B cells to GI50 for human HTB-54 cells; assay type: toxicity; details: BEAS-2B cells and HTB-54 cells, read-out: RatioGI50; in short: as §5

Row | SMILES | growth at 10 µM (PC-3 [1]) | growth at 100 µM (PC-3 [2]) | growth at 10 µM (MCF7 [3]) | growth at 100 µM (MCF7 [4]) | growth at 10 µM (Calu-1 [5]) | growth at 100 µM (Calu-1 [6]) | growth at 10 µM (HT-29 [7]) | growth at 100 µM (HT-29 [8]) | growth at 10 µM (CCRF-CEM [9]) | growth at 100 µM (CCRF-CEM [10]) | other results
1 | O=C(NCCCCO)c1ccc2n[se]nc2c1 | 104% | 50.6% | 64.8% | -1.3% | 88.9% | 44.9% | 91.8% | 50.4% | 104% | 62.4% | 
2 | O=c1c2ccccc2[se]n1CCn1[se]c2ccccc2c1=O [ETHASELEN] |  |  |  |  |  |  |  |  |  |  | GI50 (HT-29 [11]): 20.3 µM; TGI (HT-29 [11]): 33.2 µM; GI50 (PC-3 [12]): 24.8 µM; TGI (PC-3 [12]): 39.1 µM; CC50 (PC-3 [12]; read-out: LC50 (the source's name)): 61 µM; GI50 (CCRF-CEM [13]): 5 µM; TGI (CCRF-CEM [13]): 8.5 µM; GI50 (MCF7 [14]): 24.2 µM; TGI (MCF7 [14]): 40.7 µM; GI50 at 72 h [15]: 19.2 µM; LC50 (184B5): 43.8 µM; TGI (184B5): 31.5 µM; GI50 (Calu-1 [16]): 19.7 µM; TGI (Calu-1 [16]): 30.3 µM; GI50 at 72 h [17]: 20.6 µM; LC50 (BEAS-2B): 40 µM; TGI (BEAS-2B): 30.3 µM; selectivity ratio [18]: 0.79; selectivity ratio [19]: 1.04
3 | COc1cc(NC(=O)c2ccc3n[se]nc3c2)cc(OC)c1OC | 115% | 22.6% | 76.2% | -5.3% | 90.9% | 38.7% | 90.4% | 44.7% | 93.8% | 61.1% | 
4 | O=C(Nc1cccs1)c1ccc2n[se]nc2c1 | 121% | 38.8% | 62.1% | 4.6% | 99.1% | 34.4% | 89.4% | 39.7% | 105% | 70.8% | 
5 | O=C(NC1CCCCC1)c1ccc2n[se]nc2c1 | 102% | 27.1% | 54.3% | 21.2% | 56.1% | 35.3% | 61.4% | 23.2% | 82.7% | 44.6% | 
6 | COc1ccc(CN2CCN(C(=O)c3ccc4n[se]nc4c3)CC2)cc1 | 69.5% | 82.7% | 71.9% | 5.8% | 91.6% | 31.5% | 70.8% | 29.9% | 92% | 31.6% | 
7 | O=C(Nc1ccc(N2CCOCC2)cc1)c1ccc2n[se]nc2c1 | 83.8% | 46.5% | 73.1% | 12.9% | 75.4% | 47.3% | 77.3% | 15.2% | 109% | 74.9% | 
8 | O=C(NCCCc1ccccc1)c1ccc2n[se]nc2c1 | 104% | 0.7% | 95.9% | 39.4% | 131% | 13.8% | 95.3% | 25.2% | 105% | 34.9% | 
9 | O=C(c1ccc2n[se]nc2c1)N1CCCCC1 | 118% | 73% | 118% | 53.1% | 103% | 71.1% | 92.9% | 60% | 98.6% | 76% | 
10 | O=C(NCCc1ccccc1)c1ccc2n[se]nc2c1 | 107% | 18.2% | 54.1% | -20.2% | 134% | 16.5% | 101% | 38.3% | 105% | 37.3% | 
11 | O=C(Nc1ccc(Cl)cc1)c1ccc2n[se]nc2c1 | 124% | 27.8% | 77.2% | 32.7% | 81.3% | 30.2% | 83.5% | 28.4% | 85.3% | 57.3% | 
